Activity calls are given as the source filed them. The rule behind the calls is not given here.
What was measured:
Mel-Ab [1] = test: Reduction of MITF level in 24 hrs serum starved mouse Mel-Ab cells at 50 uM measured after 3 hrs by Western blot analysis in presence of PD-98059
[2] = Inhibition of melanin synthesis in mouse Mel-Ab cells assessed as reduction in melanin synthesis at 50 uM after 4 hrs by phase-contrast microscopy in presence of PD-98059 ERK pathway inhibitor; assay type: functional, cell-based; details: in the assay text read “4 days” for “4 hrs”
How it was run: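 Mel-Ab cells pretreated 1 h with 20 µM PD98059, then cultured four days with 50 µM compound. Phase-contrast photography, then melanin read as OD 400 nm after dissolving pellets in 1 N NaOH at 100 °C. Triplicate determinations, mean ± SD.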

Mel-Ab [3] = test: Reduction of MITF level in 24 hrs serum starved mouse Mel-Ab cells […] measured after 3 hrs followed by MG132 proteasome inhibitor for 1 hr by Western blot analysis; assay type: functional
How it was run: (§1)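 After serum starvation, Mel-Ab cells pretreated 1 h with 25 µg/mL cycloheximide, then 1 h with 25 µM MG132 and/or 100 µM chloroquine, then 3 h with 50 µM compound. MITF detected by Western blot of whole-cell lysates.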

[4] = biological target: T1, Tyrosinase (Mus musculus) (UniProt P11344); test: Inhibition of tyrosinase activity in mouse Mel-Ab cells assessed as inhibition of melanogenesis at 1 to 100 uM by ELISA
T1 sequence (whole entry): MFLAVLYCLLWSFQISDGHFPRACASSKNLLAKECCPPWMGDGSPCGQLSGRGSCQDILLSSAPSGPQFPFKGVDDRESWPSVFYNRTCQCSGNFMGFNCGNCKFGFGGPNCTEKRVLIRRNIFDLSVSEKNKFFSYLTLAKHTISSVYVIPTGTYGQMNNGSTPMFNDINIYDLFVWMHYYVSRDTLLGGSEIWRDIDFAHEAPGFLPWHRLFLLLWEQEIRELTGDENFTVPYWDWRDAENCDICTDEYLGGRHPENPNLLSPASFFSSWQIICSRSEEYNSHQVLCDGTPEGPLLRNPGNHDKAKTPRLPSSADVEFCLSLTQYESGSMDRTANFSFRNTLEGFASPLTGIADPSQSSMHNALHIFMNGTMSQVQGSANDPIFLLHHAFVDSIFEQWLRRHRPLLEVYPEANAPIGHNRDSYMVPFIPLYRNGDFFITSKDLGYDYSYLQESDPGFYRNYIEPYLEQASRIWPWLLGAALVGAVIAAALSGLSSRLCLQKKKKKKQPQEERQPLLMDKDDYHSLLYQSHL

Mel-Ab [5] = test: Reduction of tyrosinase protein level in 24 hrs serum starved mouse Mel-Ab cells at 50 uM measured after 24 to 72 mins by Western blot analysis; assay type: functional; details: in the assay text read “24 to 72 hrs” for “24 to 72 mins”
How it was run: (§2)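 Mel-Ab cells cultured 24–72 h with 50 µM. Whole-cell lysates (10 µg protein/lane) analysed by Western blot for MITF and tyrosinase, with actin as loading control.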

Mel-Ab [6] = test: Induction of ERK activity in 24 hrs serum starved mouse Mel-Ab cells at 50 uM by Western blot analysis; assay type: cell-based
How it was run: (§3)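 Mel-Ab cells serum-starved 24 h, then given 50 µM for the indicated times up to 360 min. Whole-cell lysates run at 10 µg protein per lane by SDS-PAGE and blotted on PVDF. Probed with 1:1000 antibodies to phospho-ERK, phospho-Akt, MITF and tyrosinase; actin served as loading control.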

Mel-Ab [7] = test: Cytotoxicity against mouse Mel-Ab cells at 1 to 100 uM after 24 hrs by crystal violet assay; assay type: functional, cell-based
How it was run: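 Mel-Ab (spontaneously immortalized mouse melanocytes; DMEM, 10% FBS, 100 nM TPA, 1 nM CT, 37 °C, 5% CO2) exposed 24 h to 1, 10, 50, 100 µM. Crystal violet staining (0.1% in 10% ethanol, 5 min, room temperature), four water rinses, dye extracted with 95% ethanol, absorbance read at 590 nm.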

[8] = biological target: T2, Microphthalmia-associated transcription factor (Mus musculus) (UniProt Q08874); test: Down regulation of MITF activity in 24 hrs serum starved mouse Mel-Ab cells at 50 uM measured after 60 to 360 mins by Western blot analysis; assay type: cell-based
T2 sequence (whole entry): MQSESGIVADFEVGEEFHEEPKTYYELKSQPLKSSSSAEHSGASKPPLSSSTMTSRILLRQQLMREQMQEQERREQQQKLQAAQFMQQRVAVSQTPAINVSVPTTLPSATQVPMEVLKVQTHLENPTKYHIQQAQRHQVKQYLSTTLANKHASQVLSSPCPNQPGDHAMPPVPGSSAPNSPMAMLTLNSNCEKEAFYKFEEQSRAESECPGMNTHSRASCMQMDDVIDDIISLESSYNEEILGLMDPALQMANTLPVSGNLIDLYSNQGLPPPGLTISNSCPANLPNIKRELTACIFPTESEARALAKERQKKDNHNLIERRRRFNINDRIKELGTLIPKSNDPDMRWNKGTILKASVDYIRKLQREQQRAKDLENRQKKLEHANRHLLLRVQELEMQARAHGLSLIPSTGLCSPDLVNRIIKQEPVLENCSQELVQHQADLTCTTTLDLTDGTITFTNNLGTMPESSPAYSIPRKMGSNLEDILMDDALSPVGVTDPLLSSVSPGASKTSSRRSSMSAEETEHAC
How it was run: as §3

Mel-Ab [9] = test: Inhibition of melanin synthesis in mouse Mel-Ab cells assessed as reduction in melanin synthesis at 1 to 100 uM after 4 hrs by phase-contrast microscopy; assay type: functional, cell-based; details: in the assay text read “4 days” for “4 hrs”
How it was run: (§4)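 Mel-Ab melanocytes in TPA/CT-supplemented DMEM given 1–100 µM for four days. Cells photographed under phase contrast. Pellets then dissolved in 1 N NaOH, 100 °C, 30 min, spun 16000g for 20 min, supernatant OD read at 400 nm. Mean ± SD of three replicate experiments, compared with untreated control.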

Mel-Ab [10] = test: Induction of ERK activity in 24 hrs serum starved mouse Mel-Ab cells at 50 uM by Western blot analysis in presence of PD-98059; assay type: cell-based
Mel-Ab [11] = test: Reduction of MITF level in 24 hrs serum starved mouse Mel-Ab cells […] measured after 3 hrs followed by chloroquine lysosomal proteolysis inhibitor for 1 hr by Western blot analysis; assay type: functional
How it was run: as §1

Mel-Ab [12] = test: Inhibition of melanin synthesis in mouse Mel-Ab cells assessed as in melanin content after 4 hrs by ELISA; assay type: functional, cell-based; details: in the assay text read “4 days” for “4 hrs”
How it was run: as §4

Mel-Ab [13] = test: Reduction of MITF level in 24 hrs serum starved mouse Mel-Ab cells at 25 ug/ml measured after 3 hrs followed by MG132/chloroquine for 1 hr by Western blot analysis; assay type: functional; details: 50 uM, in the assay text read “50 uM” for “25 ug/ml”
How it was run: as §1

Mel-Ab [14] = test: Reduction of MITF level in 24 hrs serum starved mouse Mel-Ab cells at 50 uM measured after 24 to 72 mins by Western blot analysis; assay type: functional; details: in the assay text read “24 to 72 hrs” for “24 to 72 mins”
How it was run: as §2

Q: What does the source list for `CC1(C)Oc2cc3oc(=O)ccc3cc2C[C@@H]1OC(=O)/C=C/c1ccccc1`?
A: Activity (Mel-Ab [1]): inactive; Activity [2]: inactive; Activity (Mel-Ab [3]): inactive; Activity [4]: Active; Activity (Mel-Ab [5]): Active; Activity (Mel-Ab [6]): Active; Activity (Mel-Ab [7]): inactive; Activity [8]: Active; Activity (Mel-Ab [9]): Active; Activity (Mel-Ab [10]): inactive; Activity (Mel-Ab [11]): inactive; Activity (Mel-Ab [12]): Dose-dependent effect; Activity (Mel-Ab [13]): Active; Activity (Mel-Ab [14]): Active

— ChEMBL document CHEMBL1158586, “Hypopigmentary action of dihydropyranocoumarin D2, a decursin derivative, as a MITF-degrading agent” (J Nat Prod, 2010)
